Assays:
rat [1] = assay: concentration in lung after dosing; conditions: dosed: benzo[a]pyrene, inhalation, duration: 4 hr, F344
rat [2] = assay: concentration in plasma after dosing; conditions: dosed: benzo[a]pyrene, inhalation, duration: 4 hr, F344
rat [3] = assay: concentration in expired air after dosing; conditions: dosed: hexachloroethane, 53.3 ppm, inhalation, duration: 6 hr
rat [4] = assay: concentration in expired air after dosing; conditions: dosed: hexachloroethane, 53.3 ppm, inhalation, duration: 6 hr; remark: listed apart in the source
rat [5] = conditions: dosed: benzo[a]pyrene, 10 umol/kg, dermal, duration: continuous, male, Wistar
rat [6] = conditions: dosed: benzo[a]pyrene, 10 umol/kg, oral, male, Wistar
rat [7] = conditions: dosed: benzo[a]pyrene, 50 umol/kg, oral, male, Wistar
rat [8] = conditions: dosed: benzo[a]pyrene, 20 umol/kg, dermal, duration: continuous, male, Wistar
rat [9] = conditions: dosed: benzo[a]pyrene, 20 umol/kg, oral, male, Wistar
rat [10] = conditions: dosed: benzo[a]pyrene, 50 umol/kg, dermal, duration: continuous, male, Wistar
dog = assay: concentration in blood after dosing; negative times count back from the end of exposure; conditions: dosed: tetrachloroethylene, inhalation, duration: 4 hr, male, beagle
Summary of the method: (§1)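 Concentration-versus-time or amount-versus-time points were compiled from published in vivo toxicokinetic studies and from two structured collections. The studies were found by PubMed searching, classifier screening and manual review. Points were mostly digitised from plot screenshots with WebPlotDigitizer, otherwise copied from tables, and kept in the reported units. Dose, route, subject details and medium were curated by hand from each paper, and sampling and analytical methods follow each source and were often unreported.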

human [11] = assay: as above; conditions: dosed: tetrachloroethylene, 144 ppm, inhalation, duration: 4 hr, male
Summary of the method: as §1

rat [12] = conditions: dosed: benzo[a]pyrene, 1 mg/kg, iv, male, Sprague Dawley
rat [13] = conditions: dosed: benzo[a]pyrene, 1 mg/kg, iv, male, Sprague Dawley; remark: listed apart in the source
rat [14] = assay: concentration in serum after dosing; conditions: dosed: benzo[a]pyrene, 20 mg/kg, oral, male, Wistar
human [15] = assay: amount in urine after dosing (umol); conditions: dosed: tert-amyl methyl ether, 38.4 ppm, inhalation, duration: 4 hr
Summary of the method: as §1

rat [16] = assay: amount in urine after dosing (umol); conditions: dosed: tert-amyl methyl ether, 38.4 ppm, inhalation, duration: 4 hr, F344 (Harlan Winkelmann)

Oc1ccc2ccc3c4ccccc4cc4ccc1c2c43 [3-hydroxy benzo[a]pyrene]
Conditions | concentration in lung, 0.05 h [ng/mL] | concentration in lung, 1 h [ng/mL] | concentration in lung, 2 h [ng/mL] | concentration in lung, 4 h [ng/mL] | concentration in plasma, 0.5 h [ng/mL] | concentration in plasma, 1 h [ng/mL] | concentration in plasma, 2 h [ng/mL] | concentration in plasma, 4 h [ng/mL]
rat [1], 0.1 mg/m^3, female | 0.389 | 3.61 | 0.814 | 0.209 | – | – | – | –
rat [1], 0.1 mg/m^3, male | 0.29 | 2.87 | 1.21 | 0.154 | – | – | – | –
rat [1], 1 mg/m^3, female | 11.8 | 15.5 | 14.6 | 1.6 | – | – | – | –
rat [1], 1 mg/m^3, male | 5.1 | 16.6 | 5.12 | 3 | – | – | – | –
rat [1], 2.5 mg/m^3, female | 23.9 | 52.2 | 12.3 | 1.49 | – | – | – | –
rat [1], 2.5 mg/m^3, male | 21.7 | 48.1 | 8.15 | 3.18 | – | – | – | –
rat [2], 0.1 mg/m^3, female | – | – | – | – | 0.174 | 0.689 | 0.344 | 0.0192
rat [2], 0.1 mg/m^3, male | – | – | – | – | 0.301 | 0.905 | 0.305 | 0.0316
rat [2], 1 mg/m^3, female | – | – | – | – | 0.399 | 7 | 0.356 | 0.00793
rat [2], 1 mg/m^3, male | – | – | – | – | 0.606 | 8.58 | 0.97 | 0.00272
rat [2], 2.5 mg/m^3, female | – | – | – | – | 5.8 | 34.5 | 6.62 | 0.324
rat [2], 2.5 mg/m^3, male | – | – | – | – | 5.6 | 33.1 | 7.14 | 0.363

ClC(Cl)(Cl)C(Cl)(Cl)Cl [hexachloroethane]
concentration in expired air [ng/mL]
Conditions | rat [3] | rat [4]
0.2509 h | 96.3 | –
0.7326 h | 55.5 | –
0.8034 h | – | 73.1
0.9876 h | 48.8 | 51.1
1.498 h | 49.2 | –
1.653 h | – | 36.3
1.979 h | – | 26.3
2.489 h | 27.8 | 24.2
2.985 h | 19.8 | –
3.509 h | – | 17.9
4.983 h | 15.7 | 10.9
5.975 h | 15.4 | –
5.989 h | – | 10.1
7.236 h | – | 9.9
7.986 h | 7.51 | 8.23
8.978 h | 6.78 | 7.36
9.998 h | 5.85 | 6.12
29.5 min | – | 79.4

Oc1ccc2ccc3c4ccccc4cc4ccc1c2c43 [3-OH-benzo[a]pyrene]
Conditions | amount in urine after dosing [µg]
rat [5], 23.76 h | 0.169
rat [5], 48.25 h | 1.6
rat [5], 72.44 h | 5.62
rat [5], 96.26 h | 8.27
rat [5], 120.41 h | 10.3
rat [5], 145.21 h | 10.7
rat [6], 23.94 h | 0.884
rat [6], 48.41 h | 1.94
rat [6], 72.16 h | 3.75
rat [6], 96.63 h | 4.84
rat [6], 120.41 h | 5.22
rat [6], 144.81 h | 5.41
rat [7], 23.43 h | 7.37
rat [7], 47.73 h | 18.4
rat [7], 71.9 h | 31.3
rat [7], 95.37 h | 33.1
rat [7], 120.29 h | 33.4
rat [7], 144.04 h | 33.6
rat [8], 23.4 h | 0.591
rat [8], 48.57 h | 2.38
rat [8], 72.51 h | 6.61
rat [8], 96.49 h | 9.6
rat [8], 120.43 h | 10.6
rat [8], 145.24 h | 11
rat [9], 24.03 h | 3.66
rat [9], 47.78 h | 5.43
rat [9], 72.42 h | 7.03
rat [9], 96.58 h | 7.51
rat [9], 121.02 h | 8.21
rat [9], 144.77 h | 8.23
rat [10], 23.15 h | 4.97
rat [10], 47.4 h | 8.97
rat [10], 71.67 h | 13.3
rat [10], 95.8 h | 17.3
rat [10], 120.35 h | 20
rat [10], 144.4 h | 20.8

ClC(Cl)=C(Cl)Cl [tetrachloroethylene]
Conditions | concentration in blood [ng/mL]
dog, 2.446 h, 142 ppm | 696
dog, 2.79 h, 72 ppm | 345
dog, 18.14 h, 72 ppm | 371
dog, 18.34 h, 142 ppm | 848
dog, 42.06 h, 72 ppm | 352
dog, 42.32 h, 142 ppm | 798
dog, 67.19 h, 72 ppm | 315
dog, 67.21 h, 142 ppm | 681
dog, 91.19 h, 72 ppm | 262
dog, 92.53 h, 142 ppm | 603
dog, 139.29 h, 72 ppm | 166
dog, 139.47 h, 142 ppm | 405
dog, 163.11 h, 72 ppm | 135
dog, 163.12 h, 142 ppm | 314
human [11], -0.3835 h, during exposure | 484

dog, during exposure
Conditions | concentration in blood [ng/mL]
-227 s, 72 ppm | 200
-0.3342 h, 142 ppm | 516

human [11]
Conditions | concentration in blood [ng/mL]
2.478 h | 601
18.43 h | 752
42.35 h | 705
67.23 h | 618
92.18 h | 515
139.2 h | 334
163.09 h | 271

Oc1ccc2ccc3c4ccccc4cc4ccc1c2c43 [3-hydroxybenzo[a]pyrene]
Conditions | amount in feces after dosing [ng] | amount in urine after dosing [ng] | concentration in serum [ng/mL]
rat [12], 10.07 h | 4790 | – | –
rat [12], 24.05 h | 16900 | – | –
rat [12], 48.1 h | 22700 | – | –
rat [12], 72.03 h | 23700 | – | –
rat [12], 96.08 h | 24500 | – | –
rat [12], 120 h | 24900 | – | –
rat [13], 10.02 h | – | 46.8 | –
rat [13], 23.97 h | – | 166 | –
rat [13], 47.95 h | – | 220 | –
rat [13], 71.92 h | – | 269 | –
rat [13], 95.9 h | – | 310 | –
rat [13], 119.75 h | – | 346 | –
rat [14], 1.009 h | – | – | 1.32
rat [14], 2.018 h | – | – | 1.26
rat [14], 3.995 h | – | – | 5.22
rat [14], 6.005 h | – | – | 4.15
rat [14], 7.982 h | – | – | 2.24
rat [14], 9.992 h | – | – | 1.6

CCC(C)(O)C(=O)O (configuration not stated) [2-hydroxy-2-methyl butyrate]
Conditions | amount in urine
human [15], 0.1093 h | 54.7
human [15], 6.284 h | 93.4
human [15], 12.15 h | 100
human [15], 18.2 h | 59.9
human [15], 24.12 h | 39.1
human [15], 30.12 h | 33.6
human [15], 36.29 h | 57.8
human [15], 42.13 h | 29.8
human [15], 48.22 h | 51.6
rat [16], 5.978 h | 0.204
rat [16], 12 h | 0.29
rat [16], 18.07 h | 0.213
rat [16], 24.08 h | 0.0776
rat [16], 29.94 h | 0.0345
rat [16], 36.02 h | 0.092
rat [16], 42.04 h | 0.103
rat [16], 48.11 h | 0.0517

From EPA's CvTdb concentration-time database
